# Source: PubChem (several laboratories)
# The list is not random: actives were taken first. Their share in the collection is about 2.2%.
# eIF4E-4G inh = inhibitors of eIF4E and eIF4G interaction in translation initiation | P63073+Q04637 | TR-FRET eIF4E-eIF4GI(517-606) binding, 2 h | inhibition, % at 21.7 µM | 220,000 tested, 0.37% active | AID 782;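 active means inhibition above about 30%, limit read from the data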
# PERK inhibitor = blocks human PERK kinase; inhibition, % at 5.6 µM; Q9NZJ5; 220,000 tested, 0.17% active; CHO PERK-DD fusion, SEAP luminescence translation reporter;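 active means inhibition above the mean inhibition of all tested compounds plus 3 SD, set separately per screening campaign, cut at about 2.9% in these data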;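 further: PERK kinase domain activated by AP20187 dimerizer at 100 nM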
# Runt-SMMHC FRET = blocks binding of human RUNX1 Runt domain to CBFb-SMMHC; inhibition, % at 20 µM; Q01196+Q13951; 220,000 tested, 0.74% active; Cerulean-Runt/Venus-CBFb-SMMHC FRET ratio 530/480, 1 h;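 active means mean inhibition across duplicate retests at 20 µM reaching about 50%, limit read from the data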;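 further: inhibitors lower the FRET ratio by blocking Runt binding to CBFb-SMMHC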
# RanGTP-Impb inh = inhibitors of RanGTP-importin-beta interaction, primary screen, biochemical, FRET, CFP-Ran, YFP-importin-beta, homogeneous. cell-free CFP-Ran/YFP-importin-beta FRET ratio. inhibition, % (test concentration not listed). 300,000 tested, 1.1% active. AID 2216;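 active means more than half of the replicate wells show a fall in the fluorescence ratio signal beyond about 16%, limit read from the data, passing the limit was not always enough; inconclusive means exactly half of the replicate wells pass the set limit; inactive means fewer than half of replicates pass the limit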
# Runt-CBFb FRET = Runt domain-CBFb interaction inhibition; Q01196+Q13951; Cerulean-Runt/Venus-CBFb FRET ratio 530/480, 1 h; inhibition, % at 20 µM; 220,000 tested, 0.46% active;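 active means inhibition over about 50% at 20 µM in the single-dose screen, limit read from the data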
#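 Schedule: protein complex preformed 1 h, compound exposure 1 h, room temperature, dark; test system: Cerulean-labeled Runt domain protein; amount: 100 nM per protein; buffer or medium: Tris 50 mM pH 7.5, KCl, K2SO4, 0.01% BSA; read-out: loss of energy transfer signal; detection: FRET fluorescence; controls: 5 µM unlabeled CBFb as full-inhibition high control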
# Hck Nef HTS = inhibitors of human Hck kinase activated by Nef | P08631 | Recombinant Hck-YEEI plus Nef, Z-Lyte FRET kinase assay | inhibition, % at 20 µM | 220,000 tested, 0.68% active;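 active means Hck-Nef kinase inhibition above about 50%, limit read from the data; inactive means inhibition below that limit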
# Target sequence (P08631 whole entry, looked up): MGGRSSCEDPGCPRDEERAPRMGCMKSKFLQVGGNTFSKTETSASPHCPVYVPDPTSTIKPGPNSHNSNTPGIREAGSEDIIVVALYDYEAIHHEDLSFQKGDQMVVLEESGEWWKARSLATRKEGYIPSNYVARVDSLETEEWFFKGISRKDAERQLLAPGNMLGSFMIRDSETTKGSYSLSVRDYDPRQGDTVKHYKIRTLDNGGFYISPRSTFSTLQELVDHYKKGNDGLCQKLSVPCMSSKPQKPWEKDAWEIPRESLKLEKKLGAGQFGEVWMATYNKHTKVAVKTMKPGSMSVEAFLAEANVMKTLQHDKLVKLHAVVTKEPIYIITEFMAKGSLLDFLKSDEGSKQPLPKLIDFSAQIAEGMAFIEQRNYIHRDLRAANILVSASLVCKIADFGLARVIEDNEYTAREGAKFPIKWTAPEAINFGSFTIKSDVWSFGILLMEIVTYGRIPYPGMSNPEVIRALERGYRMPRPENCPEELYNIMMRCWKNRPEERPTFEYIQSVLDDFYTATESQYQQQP
# Numbers stand for hits; i = inactive; ? = inconclusive; nt = no result shown; ! = repeats disagree; [ ] = dose if it differs, or a comment.
SMILES,eIF4E-4G inh,PERK inhibitor,Runt-SMMHC FRET,RanGTP-Impb inh,Runt-CBFb FRET,Hck Nef HTS
COc1ccc(CCNc2oc(-c3ccc(OC)c(OC)c3)nc2P(=O)(OC)OC)cc1OC,i,i,i,i,i,i
CC(=O)c1c(N2CCN(c3cccc(Cl)c3)CC2)nc(=S)n(-c2ccccc2)c1C,i,i,i,46.4,i,i
COc1ccc(NC(=O)c2cc3c(=O)n(C)c4ccccc4c3n2C)cc1OC,i,i,i,i,i,i
Cc1c(Cc2ccccc2)c(NCCN(C)C)n2c(nc3ccccc32)c1C#N,i,i,80.8,26.3,i,i
CCC(C)Nc1cc(C)c(C#N)c2nc3ccccc3n12 (stereo not drawn),nt,nt,nt,i,nt,nt
O=c1cc(CN2CCN(CCO)CC2)c2cc3c(cc2o1)CCC3,i,i,i,i,i,i
c1ccc2[nH]c(SCc3cn4ccccc4n3)nc2c1,i,i,i,?,i,i
Cc1cccn2c(=O)c(/C=C(\C#N)C(=O)NCc3ccco3)c(N3CCOCC3)nc12,i,i,i,i,78.1,i
Cc1ccc2c(c1)c1ccc3c(c1n2C)C(=O)C=CC3=O,i,i,i,nt,55,i
Cc1ccc(OCC(=O)O/N=C(\N)Cc2ccc([N+](=O)[O-])cc2)cc1C,40,i,i,i,i,i
Cc1c(Cl)c([N+](=O)[O-])nn1CC(=O)NCc1cccs1,i,i,i,i,i,i
COc1ccc2oc(-c3ccccc3)c(C(=O)N(C)C)c2c1,nt,nt,nt,i,nt,nt
Cc1ccc2nc3c(cc(C(=O)NCCc4ccccc4)c(=N)n3CCCN3CCOCC3)c(=O)n2c1,nt,nt,nt,168,nt,nt
COc1ccc(CN2CCN(c3nc4ccccc4s3)CC2)cc1,nt,nt,nt,i,nt,nt
COc1cc(C2C(C#N)=C(N)Oc3cc(N)ccc32)cc(OC)c1OC (stereo not drawn),i,i,81,nt,i,i
Cc1nnc(SCc2cc(=O)oc3ccc4ccccc4c23)n1Cc1ccccc1,i,i,i,i,i,i
CN(C(=O)COC(=O)c1cc([N+](=O)[O-])ccc1N1CCCC1)C1CCS(=O)(=O)C1 (stereo not drawn),i,i,i,i,i,i
S=c1[nH]c(-c2ccccc2)cn1/N=C/c1cccnc1,96.1,i,i,i,i,i
COC(=O)C1=CN(CCCN2CCCC2=O)C=C(C(=O)OC)C1c1ccccc1C(F)(F)F,i,i,i,116,i,85
COc1ccc(-c2cc(-c3nnc(-c4ccncc4)o3)c3ccccc3n2)cc1,i,i,70,i,i,i
COc1ccccc1N1CCN(C(=O)CN(CCc2ccccc2)S(C)(=O)=O)CC1,i,i,i,?,i,i
O=S(=O)(Nc1ccccc1N1CCCCC1)c1ccc(F)cc1,i,3.2,i,i,i,i
CCCCOc1ccc(C2C(C(=O)c3ccc(C)o3)=C(O)C(=O)N2Cc2ccco2)cc1 (stereo not drawn),nt,nt,nt,i,nt,nt
CCC(c1nnnn1Cc1ccccc1)N1CCN(c2ccc(OC)cc2)CC1 (stereo not drawn),i,i,i,i,i,i
O=c1cc(CN2CCN(Cc3ccccc3)CC2)c2ccc(O)c(O)c2o1,nt,nt,nt,i,nt,nt
SMILES,eIF4E-4G inh,PERK inhibitor,Runt-SMMHC FRET,RanGTP-Impb inh,Runt-CBFb FRET,Hck Nef HTS
COc1cccc(CN(C)Cc2cc(=O)oc3cc(O)c(Cl)cc23)c1,nt,nt,nt,76.9,nt,nt
CCCCNC(=O)Oc1c(Br)cc2sc(=O)oc2c1Br,i,i,i,nt,i,56.0
O=C(Oc1cc2oc(=O)cc(-c3ccccc3)c2cc1Cl)C1CCCCC1,i,i,i,i,i,i
CC1=Nc2ccccc2/C1=C\c1nc(-c2ccccc2)oc1O,i,i,i,i,i,i
Cc1cc(NCCCn2ccnc2)n2c(nc3ccccc32)c1C#N,i,i,i,19,i,64
CCCc1cc(C(=O)O)c2ccccc2n1,i,i,i,i,i,i
COCCn1c(=N)c(C(=O)NCc2ccco2)cc2c(=O)n3cc(C)ccc3nc21,i,i,nt,i,nt,85.6
COC(=O)CCc1c(C)c(C#N)c2nc3ccccc3n2c1N1CCCC1,nt,i,i,17,i,i
O=C(NCCc1ccccc1)C(=O)c1c[nH]c2ccccc12,nt,nt,nt,i,nt,nt
CCc1c(C)c(C#N)c2nc3ccccc3n2c1N1CCN(c2cc(C)ccn2)CC1,i,i,i,i,i,i
CC(=O)Nc1nc2n(n1)C(c1ccc(Cl)cc1)C=C(C)N2 (stereo not drawn),i,i,83,i,i,i
COC(=O)/C=C/C(=O)N1CCN(c2ccccc2)CC1,i,i,i,i,i,i
CCOC(=O)c1cc(C)[nH]c1C,i,i,i,i,i,i
CS(=O)(=O)Nc1ccccc1C(=O)NCCSCc1ccccc1,i,i,i,i,i,i
CN(C)S(=O)(=O)c1cccc(NC(=O)COC(=O)/C=C/c2ccc(Br)o2)c1,i,i,i,i,i,i
CC(C)(C)OC(=O)N1CCC(c2cc(=O)n3[nH]cc(C(=O)NC4CCCC4)c3n2)CC1,i,3.2,i,i,i,i
CCN1CCc2c(sc(NC(=O)c3ccc(S(=O)(=O)N4CCCC4)cc3)c2C(=O)NC)C1,nt,nt,nt,46,nt,nt
C/C(=N\NC1=N[C@H]2CS(=O)(=O)C[C@H]2S1)c1ccccc1,i,3.3,i,?,i,i
N/C(Cc1nc2ccccc2s1)=N\O,i,i,i,85,i,i
N#Cc1ccc(OCc2nnc(SCC(=O)c3ccccc3)n2-c2ccccc2)cc1,i,i,i,i,i,i
CC(C)c1cc(NCC2CCCO2)n2c(nc3ccccc32)c1C#N (stereo not drawn),i,i,i,i,i,108
Cc1ccccc1S(=O)(=O)Cc1ccc(C(=O)NCCN(CC(C)C)CC(C)C)o1,nt,nt,nt,i,nt,nt
N=c1c(S(=O)(=O)c2ccc(Cl)cc2)cc2c(=O)n3ccccc3nc2n1C1CCCC1,nt,nt,nt,132,nt,nt
Cc1cccc(-n2c3nc(=O)[nH]c(=O)c-3cc3cc([N+](=O)[O-])ccc32)c1,i,i,54.6,i,i,i
CC(C)(C)OC(=O)N1CCC(c2cc(=O)n3[nH]cc(C(=O)Nc4ccc(F)c(Cl)c4)c3n2)CC1,i,i,i,i,i,i
SMILES,eIF4E-4G inh,PERK inhibitor,Runt-SMMHC FRET,RanGTP-Impb inh,Runt-CBFb FRET,Hck Nef HTS
CC(=O)N(/N=C1\Sc2ccccc2C1=O)c1cccc(C)c1,i,i,i,23.3,i,i
Oc1ccc2nnc3c(Br)cnn3c2c1,nt,nt,nt,52.6,nt,nt
CCCN1CCc2c(sc(NC(=O)Cc3ccc(F)cc3)c2C(N)=O)C1,nt,nt,nt,133,nt,nt
CCOc1ccc(CNC(=O)C2CCN(C(=O)N3CC(C)Oc4ccccc43)CC2)cc1 (stereo not drawn),nt,nt,nt,i,nt,nt
Cc1c2c(n3c(nc4ccccc43)c1C#N)N(c1ccccc1)CC2,i,i,79,nt,i,i
O=C(O)CC1Sc2ccccc2NC1=O (stereo not drawn),i,i,i,i,i,i
O=C(O)c1ccc(N/N=C/c2ccc(-c3ccccc3Cl)o2)cc1,i,i,81,54,i,67
Cc1ccc(C)c(NC(=S)NCCN(C2CCCCC2)C2CCCC2)c1,97,i,i,i,i,i
